Results: PubChem BioAssay AID871 (The Scripps Research Institute Molecular Screening Center, 2007)
Hit rate of the full screen: of about 190,000 compounds, about 1,800 (0.95%) were called active.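 The calls were made as follows: active = activation above the screen-wide mean of compound activation plus 3 SD (cut at about 130% in these data); inactive = the rest.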 The entries come from a sample that favours actives as a whole.

test: IL-6 driven STAT3 reporter potentiators, primary screen, U3A cells, luciferase, luminescence, MLSCN library (AID 871); conditions: IL-6 STAT3-luciferase reporter, at 5.6 µM, hits give high values, 100% = signal with IL-6 EC80 alone;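 also: 0% = background luminescence of wells with medium and substrate only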
In short: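 Test system: Human STAT1-deficient U3A cells with stable STAT3-luciferase reporter | Also added: Interleukin-6, 33 ng/mL | Timing: Compound pre-incubation 1 h before IL-6, then 6 h stimulation at 37 °C | Technique: Luciferase reporter luminescence | Read-out: Percent of IL-6-only median luminescence | Benchmarks: IL-6-only wells as 100% reference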

Row | SMILES | activation (% of control)
1 | O=C(O)c1ccc(/C=N/NC(=S)NCc2ccccc2)cc1 | 96.6% (inactive)
2 | O=C(c1cn2ccccc2n1)N1CCc2c([nH]c3ccccc23)C1c1ccccn1 (stereo not given) | 105% (inactive)
3 | COc1ccccc1CCNC(=O)CSc1nnc2ccc(-c3cccnc3)nn12 | 101% (inactive)
4 | CC(=O)NC1(c2ccc(F)cc2)CCN(C(=O)c2c(F)cccc2F)CC1 | 104% (inactive)
5 | CCSc1nnc(-c2cc3c(s2)-c2ccccc2CC3)o1 | 173% (active)
6 | CC(C)CNC(=O)/C=C/C(=O)O | 103% (inactive)
7 | CCCc1nnc(SCC(=O)N2C(C)CCCC2C)n1CC (stereo not given) | 105% (inactive)
8 | CCCCn1c(=O)c(C(C)=O)c(O)c2ccccc21 | 106% (inactive)
9 | CSc1ccccc1NC(=O)c1cc(C2CC2)on1 | 122% (inactive)
10 | CCCCCCCC1(C)NC(=O)N(CC(=O)Nc2cc(C)on2)C1=O (stereo not given) | 93.7% (inactive)
11 | O=C(C1=C(O)C(=O)N(c2ncccn2)C1c1cccs1)c1ccco1 (stereo not given) | 134% (active)
12 | CC(=O)C1=C(C)NC2=C(C(=O)CC(C)(C)C2)C1C (stereo not given) | 97% (inactive)
13 | COc1cc(NC(=O)COc2ccccc2Cl)ccc1NC(=O)C(C)C | 84.8% (inactive)
14 | CN(C)S(=O)(=O)c1cc(NC(=O)CN2C(=O)NC3(CCCc4ccccc43)C2=O)ccc1Cl (stereo not given) | 105% (inactive)
15 | Cn1c(=NC(=O)C2CC2)sc2cc(F)cc(F)c21 | 135% (active)
16 | COc1ccc(OC(C)C(=O)NCCc2nc3ccccc3[nH]2)cc1 (stereo not given) | 98.1% (inactive)
17 | CCOC(=O)C1C(c2ccc(Cl)cc2)NC(=S)NC1(O)C(F)(F)F (stereo not given) | 98.2% (inactive)
18 | CC(C)CNC(=O)COC(=O)/C=C/c1ccco1 | 105% (inactive)
19 | Cc1ccc(S(=O)(=O)C(C#N)c2nc3ccccc3nc2N2CCCC2)cc1C (stereo not given) | 92.7% (inactive)
20 | Cc1cc(OC(=O)c2ccccc2)c([N+](=O)[O-])c(=O)[nH]1 | 106% (inactive)
21 | CCN(CC)P(=O)(Nc1ccc(SC(F)F)cc1)c1ccc(N(C)C)cc1NC(=O)c1ccco1 (stereo not given) | 131% (inactive)
22 | COC(=O)c1[nH]c2ccc(Br)cc2c1NC(=O)Oc1ccccc1 | 102% (inactive)
23 | Cc1cccc(N=Nc2c(C)[nH]n(-c3ccccc3)c2=O)c1 | 122% (inactive)
24 | O=C(CC1SCCNC1=O)Nc1ccc(Cl)cc1 (stereo not given) | 105% (inactive)
25 | Cc1c(C(=O)Nc2cccc(Cl)c2)cn2c(nc3ccccc32)c1C#N | 94.7% (inactive)

Row | SMILES | activation (% of control)
26 | O=C(Cn1nnc2ccccc2c1=O)NCc1ccc(Cl)cc1 | 101% (inactive)
27 | CCOC(=O)C1CCN(C(=O)c2oc3ccc(S(=O)(=O)N4CCCCCC4)cc3c2C)CC1 | 89.9% (inactive)
28 | Cc1ccc(C2C(C#N)C(C#N)N3CCCN23)cc1 (stereo not given) | 141% (active)
29 | CCCC(=O)Nc1c(O)c2ccccc2[nH]c1=O | 101% (inactive)
30 | COc1cc(C(=O)Nc2nccs2)cc(OC)c1OC | 81% (inactive)
31 | Cc1csc2ncc(C(=O)N(Cc3ccccc3)c3ccccn3)c(=O)n12 | 144% (active)
32 | Cc1noc(/C=C/c2ccco2)c1S(=O)(=O)N1CCC(C(=O)N2CCc3ccccc32)CC1 | 104% (inactive)
33 | Cc1ccc2cc(C)c(N3CCC(C)CC3)nc2c1 | 86.1% (inactive)
34 | CCc1ccc2ncc(C(=O)c3ccccc3)c(N3CCOCC3)c2c1 | 110% (inactive)
35 | O=C(/C=C/c1ccccc1[N+](=O)[O-])NCC1CCCO1 (stereo not given) | 97.5% (inactive)
36 | O=C(NCC1CCN(Cc2ccccc2Cl)CC1)Nc1cccc(Cl)c1 | 102% (inactive)
37 | CCN(Cc1cc2cc(C)ccc2[nH]c1=O)S(=O)(=O)c1ccccc1 | 91.2% (inactive)
38 | CCN(CCn1cccn1)C(=O)CC1C(=O)NCCN1Cc1cccc(OC)c1OC (stereo not given) | 106% (inactive)
39 | CN1CCN(c2ccc(S(=O)(=O)Nc3ccccc3)cc2[N+](=O)[O-])CC1 | 79.1% (inactive)
40 | COc1ccc(-c2c3c(=O)n(C)c(=O)n(C)c3cn2-c2cccc(OC)c2)cc1 | 154% (active)
41 | COc1cc(NS(=O)(=O)c2ccc(N/C=C(\C=O)c3nc4cc(Cl)ccc4o3)cc2)nc(OC)n1 | 159% (active)
42 | Cc1c(-c2ccccc2)n[nH]c1C(=O)N=Nc1c(O)[nH]c2ccccc12 | 84.5% (inactive)
43 | Cc1cccc(CSc2nc3c(c(=O)n2C)SCC3)c1 | 78.4% (inactive)
44 | CC(C)(C)C(=O)N(Cc1ccccc1)c1ccccn1 | 106% (inactive)
45 | Nc1ccc(S(=O)(=O)Nc2nccc(/C=C/c3ccc(Br)s3)n2)cc1 | 92.4% (inactive)
46 | O=C(CNCc1ccco1)Nc1cc(S(=O)(=O)N2CCOCC2)ccc1N1CCCC1 | 114% (inactive)
47 | CC(C)CCN1C(=O)c2ccc(C(=O)Nc3cccc(S(N)(=O)=O)c3)cc2C1=O | 93.1% (inactive)
48 | OC(COc1ccc2ccccc2c1)CN1CCOCC1 (stereo not given) | 159% (active)
49 | CSc1nc(O)c(Cc2ccccc2)c(=O)[nH]1 | 95.3% (inactive)
50 | CCc1c(C)nc2c(OC)cccc2c1Cl | 101% (inactive)

Row | SMILES | activation (% of control)
51 | COc1ccccc1CC(=O)Nc1ccc([N+](=O)[O-])cc1OC | 99.8% (inactive)
52 | CCC(CC)NC(=O)CSc1nnc(-c2c[nH]c3ccccc23)o1 | 90.9% (inactive)
53 | Fc1ccc2nc(-c3ccccc3)nc(SCc3nnc(-c4ccccc4)o3)c2c1 | 141% (active)
54 | CC(C)CNC(=O)COC(=O)/C=C/c1ccccc1[N+](=O)[O-] | 145% (active)
55 | Cc1cc(C(=O)NNC(=S)Nc2ccccc2C)cs1 | 100% (inactive)
56 | COc1cccc(C2c3[nH]c4ccccc4c3CCN2Cc2cccc(C)n2)c1 (stereo not given) | 126% (inactive)
57 | Cc1ccc(S(=O)(=O)Nc2nc3ccccc3nc2N2CCc3ccccc3C2)cc1 | 147% (active)
58 | COc1ccc(CN2CCN(Cc3cn(C)nc3-c3ccccc3)CC2CCO)c(C)c1C (stereo not given) | 105% (inactive)
59 | O=C(O)CS/C(=C\c1ccc(F)cc1)c1nc2ccccc2s1 | 136% (active)
60 | O=C(Nc1nnc(SCc2ccccc2Cl)s1)c1cccc([N+](=O)[O-])c1 | 109% (inactive)
61 | CCCS(=O)(=O)Nc1c(C(=O)O)[nH]c2ccccc12 | 184% (active)
62 | c1ccc(-c2nnc(SCc3nc4ccccc4[nH]3)o2)cc1 | 109% (inactive)
63 | CN1CCN(c2ccc([N+](=O)[O-])c(Sc3nc4ccccc4[nH]3)c2)CC1 | 137% (active)
64 | CCOc1ccc(C2c3[nH]c4ccccc4c3CCN2Cc2cn(CC)nc2C)cc1 (stereo not given) | 140% (active)
65 | Cc1ccc2c(Cl)c(C(=O)Nc3nn[nH]n3)sc2c1 | 96% (inactive)
66 | N#Cc1c(C(F)(F)F)cc(-c2ccccc2)nc1SCC(=O)N1CCOCC1 | 107% (inactive)
67 | O=C(C1=C(O)C(=O)N(Cc2ccccc2)C1c1ccco1)c1ccco1 (stereo not given) | 101% (inactive)
68 | O=C1c2ccccc2NC(c2ccccc2O)N1NS(=O)(=O)c1ccccc1 (stereo not given) | 101% (inactive)
69 | COc1cc(OC)cc(C(=O)N[C@H](C(=O)Nc2nc3ccccc3[nH]2)C(C)C)c1 | 148% (active)
70 | CC(=O)OCc1cc2cc(C)ccc2[nH]c1=O | 103% (inactive)
71 | CCC(=O)N(Cc1ccccc1)c1ccccn1 | 101% (inactive)
72 | CNc1nc(Nc2ccc(C)c(Cl)c2)nc(N)c1[N+](=O)[O-] | 132% (inactive)
73 | O=C(CCn1c(=S)[nH]c2ccccc2c1=O)NCCCN1CCCC1=O | 98.6% (inactive)
74 | O=C(Nc1ccc2cn[nH]c2c1)c1ccc(S(=O)(=O)N2CCOCC2)cc1 | 135% (active)
75 | COc1cc(/C=C/C(=O)OCC(=O)NC(=O)NCc2ccccc2)ccc1OCC#N | 95.5% (inactive)

Row | SMILES | activation (% of control)
76 | COc1cccc(/C=C(/CC(=O)Nc2ccc(N3CCOCC3)cc2)c2nc3ccccc3s2)c1 | 143% (active)
77 | O=C(Cc1ccccc1Cl)N1CCN(c2ccccn2)CC1 | 100% (inactive)
78 | N#Cc1ncc(C(F)(F)F)cc1Oc1cccnc1 | 107% (inactive)
79 | O=C(NCc1ccco1)c1cccn2c(=O)c3c4c(sc3nc12)CCCC4 | 154% (active)
80 | CN(NC(=O)c1ccccc1F)c1nc(C(F)(F)F)nc2ccccc12 | 115% (inactive)
81 | CCOc1ccc(NS(=O)(=O)c2cc(C)c(C)cc2C)cc1 | 102% (inactive)
82 | O=C(NCCCO)/C(=C\C=C\c1ccccc1)NC(=O)c1ccccc1Cl | 101% (inactive)
83 | Cc1ccn(-c2cccc(-n3ccc(C)n3)n2)n1 | 93.6% (inactive)
84 | COc1ccccc1NC(=O)CCCc1c[nH]c2ccccc12 | 88.8% (inactive)
85 | COc1ccc(/C=N/n2c(C)cc(C)cc2=O)cc1 | 83.5% (inactive)
86 | COc1cccc(NC(=S)NCc2ccccn2)c1 | 106% (inactive)
87 | Cc1ccc(Cn2c(C)nc3c(c2=O)c2nc4ccccc4nc2n3Cc2ccco2)cc1 | 107% (inactive)
88 | COCC(=O)Nc1cc(C(=O)OC)cc(C(=O)OC)c1 | 97.7% (inactive)
89 | N#Cc1ccc(C(=O)Nc2cccc3cccnc23)c(F)c1 | 87.4% (inactive)
90 | Cn1c(=NC(=O)c2ccco2)sc2cccc(F)c21 | 144% (active)
91 | COc1ccc(OC)c2c1sc(=NC(=O)CN1C(=O)CCC1=O)n2C | 101% (inactive)
92 | Oc1cccc2ccc(/C=C/c3ccc(Br)s3)nc12 | 146% (active)
93 | CCOC(=O)c1ccccc1NC(=S)N1CCC(C(N)=O)CC1 | 98.2% (inactive)
94 | Cc1ccnc(NC(=O)Cn2ccc([N+](=O)[O-])n2)c1 | 96.1% (inactive)
95 | Nc1ccc(OCC(O)C[n+]2ccc(CCS(=O)(=O)[O-])cc2)cc1 (stereo not given) | 101% (inactive)
96 | COc1ccccc1-c1nnc(SCC(=O)Nc2cc(C)on2)o1 | 91% (inactive)
97 | Cc1cccc(N2CCN(c3ccc(NC(=O)/C=C\C(=O)O)cc3)CC2)c1 | 100% (inactive)
98 | COCCCNC(=O)C1CCC(CNS(=O)(=O)c2ccc(OC)cc2)CC1 (stereo not given) | 99.2% (inactive)
99 | Cc1nc2scc(-c3cccs3)c2c(=O)n1N | 97.7% (inactive)
100 | OC(COc1cccc(OCC(O)CN2CCCC2)c1)CN1CCCC1 (stereo not given) | 101% (inactive)
